Source: ChEMBL document CHEMBL1687720 (Antimicrob Agents Chemother, 2009)
≈ marks a conversion by molar mass, not a printed value. Calls of active or inactive are those of the source. The calls are words filed in the database; no cut-off is given here.

Assays:
[1] = test system: Plasmodium falciparum; assay: Antiplasmodial activity against chloroquine-sensitive Plasmodium falciparum 3D7 assessed as inhibition of trophozoite stage parasite growth at IC50 after 6 hr by [3H]hypoxanthine incorporation assay; type: functional, organism-based
How it was run: (§1)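 P. falciparum 3D7 is synchronized with sorbitol. […] Cells are washed four times, then labelled with [3H]hypoxanthine for 24 h. Growth is given as % of untreated control for each stage, in triplicate.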

[2] = test system: Heme; assay: Inhibition of heme aggregation at 500 uM
How it was run: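 Hemin chloride stock (10 mM in 0.1 M NaOH), prepared fresh and held at 37°C for at least 1 h. Aggregation run in 20 mM sodium phosphate pH 5.2 with 25 μM initial heme at 37°C. Inhibitor dissolved in dimethylformamide or buffer. After incubation, samples centrifuged and absorbance read at 360 nm, with matching control values subtracted.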

[3] = test system: Plasmodium falciparum; assay: Antiplasmodial activity against chloroquine-sensitive Plasmodium falciparum 3D7 assessed as inhibition of ring stage parasite growth at IC50 after 6 hr by [3H]hypoxanthine incorporation assay; type: functional, organism-based; how it was run: as §1
[4] = test system: Plasmodium falciparum; assay: Antiplasmodial activity against chloroquine-sensitive Plasmodium falciparum 3D7 assessed as inhibition of schizont stage parasite growth at IC50 after 6 hr by [3H]hypoxanthine incorporation assay; type: functional, organism-based; how it was run: as §1
[5] = test system: L6; assay: Cytotoxicity against rat L6 cells; type: cell-based

| inhibition [2] | SMILES | growth inhibition (GI) [1] | growth inhibition (GI) [3] | growth inhibition (GI) [4] | IC50 [5] |
| --- | --- | --- | --- | --- | --- |
| inactive | CCN(CC)CCCC(C)Nc1ccnc2cc(Cl)ccc12 (stereo not given) | Active | Active | Active | – |
| – | COc1cc([C@@H]2c3cc4c(cc3[C@H](O)[C@H]3COC(=O)[C@H]23)OCO4)cc(OC)c1OC [PODOFILOX] | – | – | – | 8 ng/mL (≈ 0.0193 µM) |
